This is a sample that favours compounds with a hit; in the whole collection about 2% have one here.
EBI2 block = antagonists of human EBI2 receptor; P32249; EBI2 beta-arrestin recruitment, luminescence, 7a,25-OHC stimulated; inhibition, % at 5 µM; 360,000 tested, 0.81% active; AID 651636; in the data active = inhibition above about 38%;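 note: enzyme fragment complementation signal reports receptor beta-arrestin coupling in cells; 0% = agonist plus DMSO wells and 100% = wells without agonist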
APJ agonist = activates the human apelin receptor APJ | 330,000 tested, 0.11% active | CHO-K1 APJ PathHunter beta-arrestin, luminescence; 0% DMSO wells, 100% apelin | AID 2520 | P35414 | activation, % at 20 µM;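 active = activation more than six SD over the plate average, tested at 20 µM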;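 note: 0% = DMSO alone and 100% = apelin-13 at 10 nM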
Target sequence (P35414 whole entry, looked up): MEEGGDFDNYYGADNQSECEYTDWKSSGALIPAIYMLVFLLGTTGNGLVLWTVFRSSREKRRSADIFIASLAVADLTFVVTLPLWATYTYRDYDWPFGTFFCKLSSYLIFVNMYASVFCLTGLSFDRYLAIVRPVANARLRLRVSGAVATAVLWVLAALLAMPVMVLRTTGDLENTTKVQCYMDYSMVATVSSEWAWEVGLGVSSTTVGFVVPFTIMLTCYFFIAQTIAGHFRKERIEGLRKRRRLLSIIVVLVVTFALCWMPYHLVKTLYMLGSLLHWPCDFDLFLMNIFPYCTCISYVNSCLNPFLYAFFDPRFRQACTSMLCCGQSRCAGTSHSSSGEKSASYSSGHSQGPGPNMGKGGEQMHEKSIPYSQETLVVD
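Assay system – PathHunter CHO-K1 APJ (AGTRL-1) beta-arrestin reporter cells · Compound – one dose, 20 µM compound, 1% DMSO · Timing – compound 90 min 25 °C, reagent 1 h · Measured by – luminescence from split beta-galactosidase complementation, Galacton Star/Emerald II substrate · Measure – beta-arrestin recruitment to APJ as agonist activity, luminescent signal · Benchmarks – DMSO vs Apelin-13 10 nM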
APJ antagonist = blocks the human apelin receptor APJ | CHO-K1 APJ beta-arrestin complementation, luminescence | inhibition, % at 20 µM | 330,000 tested, 0.32% active | AID 2521;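 active = inhibition above about 40% at 20 µM, limit read from the data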;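 note: cells challenged with 10 nM apelin-13 agonist together with compound; plate controls were apelin-13 plus DMSO wells for no effect and DMSO wells lacking apelin-13 for full effect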
CXCR6 inh = blocks human CXCR6 beta-arrestin recruitment | inhibition, % at 20 µM | 360,000 tested, 0.36% active | CHO-K1 PathHunter CXCR6 beta-arrestin, luminescence | O00574; in the data active = inhibition above about 34%, passing the limit was not always enough;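 note: antagonist mode with CXCL16 agonist at 10 nM final; 0% = 10 nM CXCL16 with DMSO and 100% = unstimulated wells without agonist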
CCR6 antagonist = blocks CCL20-driven beta-arrestin recruitment at human CCR6. CHO-K1 CCR6 PathHunter beta-arrestin, luminescence, CCL20-stimulated. inhibition, % at 20 µM. 340,000 tested, 0.49% active;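 active = compounds whose inhibition of the agonist-driven luminescence signal at 20 µM reaches about 50%, limit read from the data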;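 note: cells stimulated with CCL20 at 14 nM final; plate controls were DMSO with CCL20 for no effect and DMSO without agonist for full effect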
FXN GAA850 act = increases GAA850 frataxin promoter reporter activity | activation, % at 6 µM | AID 540364 | 360,000 tested, 0.56% active | HEK293 lucGAA850 FXN promoter luciferase reporter, 24 h; percent of 10 µM SAHA response;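 active = activation above the average of all compounds screened plus 3 SD, cutoff fixed separately per campaign, cut at about 7.5% in these data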;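 note: 0% = DMSO wells and 100% = 10 µM SAHA wells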
GAA30 FXN cntr = activates GAA30 frataxin promoter, counter-screen for GAA850 activators | shares compounds with FXN GAA850 act | HEK293 lucGAA30 FXN promoter luciferase, 24 h; DMSO = 0%, 5 µM ipriflavone = 100% | activation, % at 6 µM | 1,900 tested, 66% active;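 active = mean activation above the mean of solvent-only control wells plus 3 SD, cut at about 22% in these data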;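 note: counterscreen of GAA850 promoter hits where activity marks nonselective or luminescence artifacts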
FXN GAA850 conf = confirmation of GAA850 frataxin (FXN) promoter activators; shares compounds with FXN GAA850 act; HEK293 lucGAA850 FXN promoter luciferase reporter, 24 h; 100% = activation by SAHA; activation, % at 6 µM; 1,900 tested, 86% active; AID 588351;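 active = mean activation above a set limit taken from the primary screen, cut at about 8% in these data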;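 note: 0% = DMSO wells and 100% = 10 µM SAHA wells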
Active calls of the source: *; . = no result given.

SMILES	EBI2 block	APJ agonist	APJ antagonist	CXCR6 inh	CCR6 antagonist	FXN GAA850 act	GAA30 FXN cntr	FXN GAA850 conf
Cc1cccc(CS(=O)(=O)Cc2ccc(C(=O)NCCc3ccccc3)o2)c1	32	-3	-9	-1	12	2	.	.
CCOC(=O)c1ccc(N=c2sc(C(=O)OC)cc(=O)n2Cc2ccco2)cc1	58*	3	10	6	9	15*	7	35*
CC(=O)Nc1ccc(S(=O)(=O)Nc2ccccc2C(=O)N2CCCCC2)cc1	-5	3	28	4	-13	-1	.	.
COc1ccccc1C(=O)NCCC(=O)NC1CCC(C)CC1 (centres undefined)	-13	-1	11	5	4	3	.	.
C=CCNc1sc(C(=O)c2ccccc2)c(N)c1-c1nc2ccccc2s1	9	-11	19	17	30	8.0*	-5	11*
CCSc1ccc(-c2cccc([N+](=O)[O-])c2)nn1	2	-1	-13	-4	8	8.5*	97*	29*
O=C(NN1C(=O)/C(=C/c2cccs2)SC1=S)c1cccnc1	18	1	7	5	17	1	.	.
COc1ccc(-c2cn3ccccc3n2)cc1OC	-6	-1	25	-5	-11	7.9*	146*	44*
COc1ccccc1NC(=O)c1cc(N)cc(C(=O)Nc2ccccc2OC)c1	-3	-4	19	1	7	1	.	.
CN=c1scc(-c2ccc(F)cc2)n1/N=C/c1ccc(O)c(O)c1	1	0	-8	6	7	9.3*	34*	14*
O=C(O)c1ccc(/C=C2\SC(=S)N(NC(=O)c3ccccc3)C2=O)cc1	1	-4	21	3	17	0	.	.
CCn1cnc2sc(-c3ccccc3)cc2c1=O	3	-3	8	7	6	5	.	.
CCc1nc2ccc(C(=O)Nc3cc(-c4ccccc4)ccc3OC)cn2c1N(C)CCC(C)C	22	.	.	12	.	2	.	.
Cc1cc(-c2ccc(Cl)cc2)c(C#N)c(N)n1	8	-1	18	0	-6	8.2*	16	15*
COc1ccc(/C=C/C(=O)Nc2ccc(-n3nncc3-c3ccc(OC)c(OC)c3)cc2)cc1OC	-1	9	17	-8	4	8.9*	23*	17*
COc1cc(OC)cc(-c2cc3cc(F)ccc3cn2)c1	-5	-1	-6	0	13	8.0*	95*	36*
CCC(=O)Nc1ccc(C(=O)Cn2ncc(Cl)c(Cl)c2=O)cc1	16	-6	-33	4	2	8.7*	22*	11*
CN(CC(=O)Nc1ccc(F)cc1)CC(=O)NC1CCCCC1	-9	-2	-11	3	4	1	.	.
N#CCn1c2ccccc2c2nc3ccccc3nc21	7	0	7	6	2	9.3*	52*	18*
CCOC(=O)c1ccc2ncc(C(=O)OCC)c(Nc3ccc(N4CCOCC4)cc3)c2c1	19	7	3	3	12	-4	.	.
O=C(Cc1ccccc1)N/N=C/c1ccc2c(c1)OCO2	4	2	-33	-1	-15	9.5*	84*	30*
O=C(NCCCN1CCOCC1)c1cnccn1	-6	2	-9	5	-4	-1	.	.
Cc1cc(Cl)ccc1OCCCC(=O)N1CCCCC1	25	-5	9	6	3	8.6*	79*	31*
CC(C)OP(=O)(c1ccc(N(C)C)cc1)C(Nc1ccccc1)c1ccccc1 (centres undefined)	11	-1	32	8	16	8.0*	12	13*
C#CCOc1ccc(/C=C2\SC(=S)N(Cc3cccnc3)C2=O)cc1	-11	4	10	9	9	2	.	.
SMILES	EBI2 block	APJ agonist	APJ antagonist	CXCR6 inh	CCR6 antagonist	FXN GAA850 act	GAA30 FXN cntr	FXN GAA850 conf
N#Cc1c(SCC(N)=O)nsc1SCc1ccc(Cl)cc1	2	0	-5	-7	5	0	.	.
CC1=NNC(=O)C1CCC(=O)N/N=C/C(Br)=C/c1ccccc1 (centres undefined)	-2	-1	23	-3	-1	12*	24*	5
CN(C(=O)c1cccc(COc2ccc(Cl)cc2Cl)c1)c1ccccc1	35	.	.	1	18	8.3*	102*	39*
Cc1ccc(/C=N/NC(=O)c2cccs2)cc1[N+](=O)[O-]	8	2	-14	-4	13	8.3*	103*	42*
COc1cccc(CNC(=O)[C@@H]2CCCN2C(=O)[C@@H]2CCCN2C(=O)c2cccc(OC)c2)c1	-6	.	.	-16	.	.	.	.
CC(C)OC(=O)CSc1nc(N)c(C#N)cc1C#N	1	-2	-3	2	1	8.4*	64*	29*
COc1ccc(C(=O)Oc2c(CN3CCOCC3)cc(Cl)c3cccnc23)cc1	4	-3	7	7	24	0	.	.
Clc1ccc(-c2nnc(-c3ccco3)o2)cc1	-13	2	9	1	1	12*	108*	41*
O=C(N/N=C/C(Cl)=C/c1ccccc1)c1ccccc1F	8	-3	21	0	1	3	.	.
COc1ccccc1-c1ccc2c(c1)C(C)(Cc1cccc(C#N)c1)C(=O)N2 (centres undefined)	23	.	.	0	.	11*	10	8.1*
Cc1cccc(NC(=O)Nc2cccc(F)c2)n1	4	-3	11	-2	4	4	.	.
N#CCCN1CCN(C(=S)c2ccc(-c3ccc(Cl)c(Cl)c3)o2)CC1	19	0	-20	5	14	8.7*	72*	30*
COc1ccc(OCC(=O)N2CCCC(Nc3ccc(C)c(C)c3)C2)cc1 (centres undefined)	21	.	.	-1	.	-4	.	.
CC(Nc1cc(N2CCNCC2)ccc1[N+](=O)[O-])c1ccccc1 (centres undefined)	-20	-2	12	5	21	8.5*	12	7
